ChEMBL document CHEMBL1649378, “Synthesis and biological evaluation of new derivatives of 2-substituted 4-hydroxybutanamides as GABA uptake inhibitors” (Eur J Med Chem, 2011)

Key:
[1] = system: Sodium- and chloride-dependent GABA transporter 2 (Mus musculus); experiment: Inhibition of [3H]GABA uptake at GAT2 expressed in HEK cells; parameters: inhibition: concentration or dose not given beside the values; details: HEK293; for inhibition: concentration not given here
[2] = molecular target: Sodium- and chloride-dependent GABA transporter 1 (Mus musculus) (UniProt P31648); experiment: Inhibition of NO711 binding to mouse GAT1 by MS-binding assay; parameters: inhibition: concentration or dose not given beside the values; details: for inhibition: concentration not given here
Summary of the method: (§1)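 Binding assay on murine GAT1 with unlabelled NO711 as marker, quantified by LC-MS/MS on a triple quadrupole instrument. Compounds were first screened at 100 μM. Those cutting NO711 binding by at least 50% were rated active and then given pKi values.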

[3] = molecular target: Sodium- and chloride-dependent GABA transporter 1 (Mus musculus) (UniProt P31648); experiment: Inhibition of [3H]GABA uptake at GAT1 expressed in HEK cells; parameters: inhibition: concentration or dose not given beside the values; details: HEK293; for inhibition: concentration not given here
[4] = system: Sodium- and chloride-dependent GABA transporter 2 (Mus musculus); experiment: Inhibition of [3H]GABA uptake at GAT2 expressed in HEK cells at 100 uM; details: HEK293
[5] = system: Sodium- and chloride-dependent GABA transporter 3 (Mus musculus); experiment: Inhibition of [3H]GABA uptake at GAT3 expressed in HEK cells at 100 uM; details: HEK293
[6] = molecular target: Sodium- and chloride-dependent GABA transporter 1 (Mus musculus) (UniProt P31648); experiment: Remaining NO711 binding to mouse GAT1 by MS-binding assay
HEK293 = experiment: Inhibition of [3H]GABA uptake at GAT4 expressed in HEK cells at 100 uM; type: cell-based
Summary of the method: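 [³H]GABA uptake measured in HEK cells stably transfected with the individual murine GABA transporter subtypes GAT1–GAT4. Compounds were first screened at 100 μM, and results are given as % remaining GABA uptake (means). Those cutting uptake by at least 50% were rated active and then given pIC50 values.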

[7] = molecular target: Sodium- and chloride-dependent GABA transporter 1 (Mus musculus) (UniProt P31648); experiment: Inhibition of [3H]GABA uptake at GAT1 expressed in HEK cells at 100 uM; details: HEK293
[8] = molecular target: Sodium- and chloride-dependent GABA transporter 1 (Mus musculus) (UniProt P31648); experiment: Inhibition of NO711 binding to mouse GAT1 at 100 uM by MS-binding assay
Summary of the method: as §1

COc1ccc(CNC(=O)C(CCO)N2CCN(C(c3ccc(F)cc3)c3ccc(F)cc3)CC2)cc1 (racemic)
inhibition [1]: 65% | inhibition [2]: 101% | inhibition [3]: 93%

COc1ccc(CNC(=O)C(CCO)N2CCN(C(c3ccccc3)c3ccccc3)CC2)cc1 (racemic)
inhibition [4]: 78% | inhibition [5]: 61%

Cc1ccc(CNC(=O)C(CCO)N2CCN(C(c3ccc(F)cc3)c3ccc(F)cc3)CC2)cc1 (racemic)
pIC50 [1]: 4.44 | remaining binding [6]: 92% | pIC50 [3]: 4.23

Cc1ccc(CNC(=O)C(CCO)N2CCN(C(c3ccccc3)c3ccccc3)CC2)cc1 (racemic)
remaining binding [6]: 61%

NC(=O)C(CCO)N1CCN(C(c2ccc(F)cc2)c2ccc(F)cc2)CC1 (racemic)
inhibition [1]: 84% | inhibition [2]: 106% | inhibition [3]: 66%

NC(=O)C(CCO)N1CCN(C(c2ccccc2)c2ccccc2)CC1 (racemic)
inhibition [5]: 83% | remaining binding [6]: 98%

NC(=O)C(CCO)N1CCNCC1 (racemic)
inhibition [1]: 110% | inhibition [3]: 84%

O=C(NCCc1ccccc1)C(CCO)N1CCN(C(c2ccc(F)cc2)c2ccc(F)cc2)CC1 (racemic)
pIC50 [1]: 4.43 | inhibition [2]: 98% | inhibition [3]: 69%

O=C(NCCc1ccccc1)C(CCO)N1CCN(C(c2ccccc2)c2ccccc2)CC1 (racemic)
inhibition [4]: 93% | inhibition [5]: 80%

O=C(NCc1ccc(Cl)cc1)C(CCO)N1CCN(C(c2ccc(F)cc2)c2ccc(F)cc2)CC1 (racemic)
pIC50 [1]: 4.35 | remaining binding [6]: 102% | pIC50 [3]: 4.14

O=C(NCc1ccc(Cl)cc1)C(CCO)N1CCN(C(c2ccccc2)c2ccccc2)CC1 (racemic)
pIC50 [1]: 4.56 | pKi [2]: 4.33 | pIC50 [3]: 4.88

O=C(NCc1ccc(Cl)cc1)C(CCO)N1CCNCC1 (racemic)
inhibition [1]: 98% | inhibition [3]: 79%

O=C(NCc1ccc(F)cc1)C(CCO)N1CCN(C(c2ccc(F)cc2)c2ccc(F)cc2)CC1 (racemic)
pIC50 [1]: 4.13 | remaining binding [6]: 75% | pIC50 [3]: 4.03

O=C(NCc1ccc(F)cc1)C(CCO)N1CCN(C(c2ccccc2)c2ccccc2)CC1 (racemic)
inhibition [4]: 52% | pKi [2]: 4.82 | pIC50 [3]: 4.84

O=C(NCc1ccccc1)C(CCO)N1CCC(Cc2ccccc2)CC1 (racemic)
inhibition [1]: 49% | inhibition [2]: 86% | inhibition [3]: 75%

O=C(NCc1ccccc1)C(CCO)N1CCN(C(c2ccc(F)cc2)c2ccc(F)cc2)CC1 (racemic)
pIC50 [1]: 4.33 | remaining binding [6]: 63% | pIC50 [3]: 4.19

O=C(NCc1ccccc1)C(CCO)N1CCN(C(c2ccccc2)c2ccccc2)CC1 (racemic)
pIC50 [1]: 4.47 | inhibition [5]: 46% | pKi [2]: 4.96 | inhibition (HEK293): 54% | pIC50 [3]: 4.66

O=C(NCc1ccccc1)C(CCO)N1CCNCC1 (racemic)
inhibition [1]: 98% | inhibition [2]: 76% | inhibition [3]: 63%

O=C(NCc1ccccc1)C(CCO)N1CCOCC1 (racemic)
inhibition [1]: 98% | inhibition [2]: 95% | inhibition [3]: 113%

O=C(NCc1ccccc1Cl)C(CCO)N1CCN(C(c2ccc(F)cc2)c2ccc(F)cc2)CC1 (racemic)
pIC50 [1]: 4.17 | remaining binding [6]: 93% | pIC50 [3]: 4.2

O=C(NCc1ccccc1Cl)C(CCO)N1CCN(C(c2ccccc2)c2ccccc2)CC1 (racemic)
inhibition [4]: 72% | inhibition [5]: 73% | inhibition [7]: 83%

O=C(NCc1ccccc1F)C(CCO)N1CCN(C(c2ccc(F)cc2)c2ccc(F)cc2)CC1 (racemic)
inhibition [1]: 65% | remaining binding [6]: 92% | inhibition [3]: 97%

O=C(NCc1ccccc1F)C(CCO)N1CCN(C(c2ccccc2)c2ccccc2)CC1 (racemic)
pIC50 [1]: 4.33 | inhibition [8]: 55% | pIC50 [3]: 4.48
